According to ChEMBL document CHEMBL4033712, “Synthesis and biological evaluation of new C-12(α/β)-(N-) sulfamoyl-phenylamino-14-deoxy-andrographolide derivatives as potent anti-cancer agents” (Bioorg Med Chem Lett, 2017):

How the values were obtained:
Format in all cases: functional
LOX IMVI = experiment: Growth inhibition of human LOXIMVI cells incubated for 48 hrs by sulforhodamine B assay
Method in brief: (§1)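 NCI-60 five-dose screen at 0.01, 0.1, 1, 10 and 100 µM, 48 h incubation, sulforhodamine B end point. GI50 (50% decrease in net growth), TGI (total growth inhibition) and LC50 (net 50% loss of initial cells) taken from log concentration versus % growth inhibition curves.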

786-0 = experiment: Growth inhibition of human 786-0 cells incubated for 48 hrs by sulforhodamine B assay; conditions: 786-0, 48 h; method in brief: as §1
SK-MEL-28 = experiment: Growth inhibition of human SK-MEL-28 cells incubated for 48 hrs by sulforhodamine B assay; conditions: SK-MEL-28, 48 h
Method in brief: (§2)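 NCI 60 human tumour cell line panel, five-dose study at 0.01, 0.1, 1, 10 and 100 µM, 48 h incubation. Sulforhodamine B protein-binding dye end point. GI50 (50% decrease in net cell growth), TGI (total growth inhibition) and LC50 (net 50% loss of initial cells) read from log concentration versus % growth inhibition curves.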

T47D = experiment: Growth inhibition of human T47D cells incubated for 48 hrs by sulforhodamine B assay; method in brief: as §2
M14 = experiment: Growth inhibition of human M14 cells incubated for 48 hrs by sulforhodamine B assay; conditions: M14, 48 h; method in brief: as §1
HCT-116 = experiment: Growth inhibition of human HCT116 cells incubated for 48 hrs by sulforhodamine B assay; conditions: HCT-116, 48 h; method in brief: as §1
OVCAR-3 = experiment: Growth inhibition of human OVCAR3 cells incubated for 48 hrs by sulforhodamine B assay; conditions: OVCAR-3, 48 h; method in brief: as §1
NCI-H322M = experiment: Growth inhibition of human NCI-H322M cells incubated for 48 hrs by sulforhodamine B assay; method in brief: as §1
HT-29 = experiment: Growth inhibition of human HT-29 cells incubated for 48 hrs by sulforhodamine B assay; conditions: HT-29, 48 h; method in brief: as §1
COLO 205 = experiment: Growth inhibition of human COLO205 cells incubated for 48 hrs by sulforhodamine B assay; conditions: COLO 205, 48 h; method in brief: as §1
MCF7 = experiment: Growth inhibition of human MCF7 cells incubated for 48 hrs by sulforhodamine B assay; conditions: MCF7, 48 h; method in brief: as §1
OVCAR-8 = experiment: Growth inhibition of human OVCAR8 cells incubated for 48 hrs by sulforhodamine B assay; conditions: OVCAR-8, 48 h; method in brief: as §1
RXF 393 = experiment: Growth inhibition of human RXF393 cells incubated for 48 hrs by sulforhodamine B assay; conditions: RXF 393, 48 h; method in brief: as §2
SK-MEL-2 = experiment: Growth inhibition of human SK-MEL-2 cells incubated for 48 hrs by sulforhodamine B assay; conditions: SK-MEL-2, 48 h; method in brief: as §2
SNB-19 [1] = experiment: Anticancer activity against human SNB19 cells assessed as cell growth at 10 uM after 48 hrs by sulforhodamine B assay relative to control; conditions: SNB-19, 48 h, read-out: Activity
Method in brief: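 Single-dose NCI-60 panel screen: compound added at 10 µM and the culture incubated 48 h. The end point was read by protein staining with sulforhodamine B. The value is percent growth of treated cells relative to untreated control cells, reported as a mean graph across the panel.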

Hs-578T = experiment: Growth inhibition of human Hs 578T cells incubated for 48 hrs by sulforhodamine B assay; method in brief: as §1
K562 = experiment: Growth inhibition of human K562 cells incubated for 48 hrs by sulforhodamine B assay; conditions: K562, 48 h; method in brief: as §1
SNB-75 = experiment: Growth inhibition of human SNB75 cells incubated for 48 hrs by sulforhodamine B assay; conditions: SNB-75, 48 h; method in brief: as §2
OVCAR-5 = experiment: Growth inhibition of human OVCAR5 cells incubated for 48 hrs by sulforhodamine B assay; conditions: OVCAR-5, 48 h; method in brief: as §1
SNB-19 [2] = experiment: Growth inhibition of human SNB19 cells incubated for 48 hrs by sulforhodamine B assay; conditions: SNB-19, 48 h; method in brief: as §2
HCC 2998 = experiment: Growth inhibition of human HCC2998 cells incubated for 48 hrs by sulforhodamine B assay; conditions: HCC 2998, 48 h; method in brief: as §1
ACHN = experiment: Growth inhibition of human ACHN cells incubated for 48 hrs by sulforhodamine B assay; method in brief: as §1
SK-MEL-5 = experiment: Growth inhibition of human SK-MEL-5 cells incubated for 48 hrs by sulforhodamine B assay; conditions: SK-MEL-5, 48 h; method in brief: as §2
NCI-H522 = experiment: Growth inhibition of human NCI-H522 cells incubated for 48 hrs by sulforhodamine B assay; conditions: NCI-H522, 48 h; method in brief: as §1
OVCAR-4 = experiment: Growth inhibition of human OVCAR4 cells incubated for 48 hrs by sulforhodamine B assay; conditions: OVCAR-4, 48 h; method in brief: as §1
A498 = experiment: Growth inhibition of human A498 cells incubated for 48 hrs by sulforhodamine B assay; conditions: A498, 48 h; method in brief: as §1
U-251 = experiment: Growth inhibition of human U251 cells incubated for 48 hrs by sulforhodamine B assay; conditions: U-251, 48 h; method in brief: as §2
SF-268 = experiment: Growth inhibition of human SF268 cells incubated for 48 hrs by sulforhodamine B assay; conditions: SF-268, 48 h; method in brief: as §2
BT-549 = experiment: Growth inhibition of human BT549 cells incubated for 48 hrs by sulforhodamine B assay; conditions: BT-549, 48 h; method in brief: as §1
[3] = read-out: LC50 (the source's name)

C=C1CC[C@@H]2[C@](C)(COC(C)=O)[C@H](OC(C)=O)CC[C@@]2(C)[C@H]1CC(Nc1ccc(S(=O)(=O)Nc2nccc(C)n2)cc1)C1=CCOC1=O (stereo not given in full)
GI50 (LOX IMVI): 1.53 µM
TGI (LOX IMVI): 3.24 µM
CC50 (LOX IMVI; [3]): 6.89 µM
GI50 (786-0): 2.27 µM
LC50 (concentration giving net 50% loss of initial cells) (786-0): 13.8 µM
TGI (786-0): 5.06 µM
GI50 (SK-MEL-28): 2.83 µM
LC50 (50% net cell kill) (SK-MEL-28): 36.3 µM
TGI (SK-MEL-28): 10.1 µM
GI50 (T47D): 2.77 µM
TGI (T47D): 8.33 µM
CC50 (T47D; [3]): > 100 µM
GI50 (M14): 2.81 µM
TGI (M14): 10.8 µM
CC50 (M14; [3]): 72.6 µM
GI50 (HCT-116): 1.6 µM
TGI (HCT-116): 3.56 µM
CC50 (HCT-116; [3]): 7.96 µM
GI50 (OVCAR-3): 1.76 µM
TGI (OVCAR-3): 3.36 µM
CC50 (OVCAR-3; [3]): 6.43 µM
GI50 (NCI-H322M): 11.3 µM
TGI (NCI-H322M): 23.9 µM
CC50 (NCI-H322M; [3]): 50.7 µM
GI50 (HT-29): 2.02 µM
TGI (HT-29): 4.24 µM
CC50 (HT-29; [3]): 8.93 µM
GI50 (COLO 205): 2.09 µM
TGI (COLO 205): 4.66 µM
CC50 (COLO 205; [3]): 11.9 µM
GI50 (MCF7): 2.27 µM
TGI (MCF7): 12.5 µM
CC50 (MCF7; [3]): > 100 µM
GI50 (OVCAR-8): 2.61 µM
TGI (OVCAR-8): 8.56 µM
CC50 (OVCAR-8; [3]): 47.6 µM
GI50 (RXF 393): 2.33 µM
TGI (RXF 393): 4.18 µM
CC50 (RXF 393; [3]): 7.49 µM
GI50 (SK-MEL-2): 6.01 µM
TGI (SK-MEL-2): 20 µM
CC50 (SK-MEL-2; [3]): 52.1 µM
growth at 10 µM (SNB-19 [1]): 53.6%
GI50 (Hs-578T): 6.65 µM
LC50 (Hs-578T): > 100 µM
TGI (Hs-578T): 43 µM
GI50 (K562): 2.97 µM
TGI (K562): 21.7 µM
CC50 (K562; [3]): > 100 µM
GI50 (SNB-75): 2.69 µM
TGI (SNB-75): 14.9 µM
CC50 (SNB-75; [3]): 38.6 µM
GI50 (OVCAR-5): 3.86 µM
LC50 (concentration causing net 50% loss of initial cells) (OVCAR-5): 42.2 µM
TGI (OVCAR-5): 12.8 µM
GI50 (SNB-19 [2]): 6.3 µM
TGI (SNB-19 [2]): 20.7 µM
CC50 (SNB-19 [2]; [3]): 52.7 µM
GI50 (HCC 2998): 4.98 µM
TGI (HCC 2998): 17.9 µM
CC50 (HCC 2998; [3]): 48.1 µM
GI50 (ACHN): 3.64 µM
TGI (ACHN): 13 µM
CC50 (ACHN; [3]): 38.4 µM
GI50 (SK-MEL-5): 3.79 µM
TGI (SK-MEL-5): 14 µM
CC50 (SK-MEL-5; [3]): 41.2 µM
GI50 (NCI-H522): 1.26 µM
TGI (NCI-H522): 3.1 µM
CC50 (NCI-H522; [3]): 7.62 µM
GI50 (OVCAR-4): 4.37 µM
LC50 (OVCAR-4): 41.4 µM
TGI (OVCAR-4): 15.8 µM
GI50 (A498): 14.8 µM
LC50 (concentration giving net 50% loss of initial cells) (A498): 54.4 µM
TGI (A498): 28.4 µM
GI50 (U-251): 3.17 µM
TGI (U-251): 10.7 µM
CC50 (U-251; [3]): 33.3 µM
GI50 (SF-268): 6.19 µM
TGI (SF-268): 20.9 µM
CC50 (SF-268; [3]): 54.2 µM
GI50 (BT-549): 2.3 µM
TGI (BT-549): 5.61 µM
CC50 (BT-549; [3]): 18.7 µM
